Series [1] in a line: Inhibition of TNFalpha-stimulated NF-kappaB (unknown origin) activation expressed in HEK293 cells incubated for 6 hrs with TNFalpha followed by incubation in dark for 30 mins by luciferase reporter gene assay. It is filed as cell-based. The note with it: Homo sapiens. In short, it runs like this:
(§1)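 HEK293 cells stably carrying NF-κB-responsive luciferase reporter (selected with 1 mg/mL G418) seeded, after 24 h stimulated with TNF-α 0.2 μg/mL, then exposed to compounds for 6 h; lysate incubated with luciferase substrate 30 min in dark, luminescence read. Screening at 20 µg/mL as percent inhibition; IC50 from nine concentrations, 0.78-20 μM. PS-341 reference.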
In general terms: In a reporter assay the amount or activity of a reporter protein is the signal.

The next series concerns A549. Briefly: Antiproliferative activity against human A549 cells after 48 hrs by MTT assay. The note with it: A549, 48 h. It is filed as functional, cell-based. Put shortly:
(§2)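 Tumour cell lines MCF-7, A549, H157, HepG2 and HL-60 were tested by MTT method; doxorubicin served as positive control.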

For another series, the system named is HepG2. Briefly: Antiproliferative activity against human HepG2 cells after 48 hrs by MTT assay. The class given is functional, cell-based. The conditions noted are these: HepG2, 48 h. In short, it runs like this:
as §2
(In general: Tetrazolium assays rely on reduction of a dye to a coloured formazan, in cell work by metabolically active cells.)

The species named for series [2] is Homo sapiens. In words: Inhibition of TNFalpha-stimulated NF-kappaB (unknown origin) activation expressed in HEK293 cells at 20 ug/ml incubated for 6 hrs with TNFalpha followed by incubation in dark for 30 mins by luciferase reporter gene assay relative to control. It is filed as cell-based. Put shortly:
as §1

Series [3] can be described thus: Cytotoxicity against HEK293 cells assessed as cell viability at 20 ug/ml relative to control. The conditions noted are these: human, read-out: Activity. It is filed as cell-based. Put shortly:
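HEK293/NF-κB reporter cells exposed to compounds at 20 µg/mL; cytotoxicity assessed.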

For a further series, the system named is HL-60. Briefly: Antiproliferative activity against human HL60 cells after 48 hrs by MTT assay. The class given is functional, cell-based. The conditions noted are these: HL-60, 48 h. In short, it runs like this:
as §2

The next series relates to NCI-H157. Briefly: Antiproliferative activity against human NCI-H157 cells after 48 hrs by MTT assay. The class given is functional, cell-based. The note with it: NCI-H157, 48 h. In short, it runs like this:
as §2

In the next series the test system is MCF7. In words: Antiproliferative activity against human MCF7 cells after 48 hrs by MTT assay. The note with it: MCF7, 48 h. The class given is functional, cell-based. In short, it runs like this:
as §2

The species entered for series [4] is Homo sapiens. Briefly: Inhibition of TNFalpha-stimulated NF-kappaB (unknown origin) activation assessed as IkappaBalpha degradation at 10 uM after 4 hrs by Western blot analysis.

As usually defined, the IC50 is the concentration at which inhibition is half-maximal. A lower IC50 goes with greater potency. Broadly, the inhibition is the share of the control response that was lost under treatment.

The structures appear in SMILES notation. Active and inactive are the calls of the source. No cut-off for these calls is given here. Some results are limits rather than exact numbers.

With `CC(=O)[C@H]1CC[C@H]2[C@@H]3CC=C4C[C@@H](OC(=O)NCCNC(=O)/C(C#N)=C/c5ccc(C#N)cc5)CC[C@]4(C)[C@H]3CC[C@]12C`, the IC50 is 7.5 µM in series [1]; above 50 µM in the series with A549; above 50 µM with HepG2; above 100 µM with HL-60; 24.5 µM in the series on NCI-H157; above 50 µM in the series on MCF7. The inhibition in the series filed under Homo sapiens [2] was determined as 64.4%. Besides, the viability at 20 ug/ml in series [3] was found to be 64.4%.

In turn, `CC(=O)[C@H]1CC[C@H]2[C@@H]3CC=C4C[C@@H](OC(=O)NCCNC(=O)/C(C#N)=C/c5ccccc5)CC[C@]4(C)[C@H]3CC[C@]12C` gave an inhibition in the series filed under Homo sapiens [2] of 46.7%.

`COc1cc(/C=C(\C#N)C(=O)NCCNC(=O)O[C@H]2CC[C@@]3(C)C(=CC[C@H]4[C@@H]5CC[C@H](C(C)=O)[C@@]5(C)CC[C@@H]43)C2)cc(OC)c1O` returned an inhibition in the series listed under Homo sapiens [2] of 5%.

`CC(=O)[C@H]1CC[C@H]2[C@@H]3CC=C4C[C@@H](OC(=O)NCCNC(=O)/C(C#N)=C/c5ccc(O)cc5)CC[C@]4(C)[C@H]3CC[C@]12C` displayed an inhibition in the series filed under Homo sapiens [2] of 44.9%.

`CC(C)C[C@H](NC(=O)[C@H](Cc1ccccc1)NC(=O)c1cnccn1)B(O)O` [BORTEZOMIB]: in series [1], the midpoint of inhibition, the IC50, lay at 0.03 µM.

Turning to `COc1cccc(/C=C(\C#N)C(=O)NCCNC(=O)O[C@H]2CC[C@@]3(C)C(=CC[C@H]4[C@@H]5CC[C@H](C(C)=O)[C@@]5(C)CC[C@@H]43)C2)c1`, the inhibition in the series filed under Homo sapiens [2] turned out to be 22.2%.

For `CC(=O)[C@H]1CC[C@H]2[C@@H]3CC=C4C[C@@H](OC(=O)NCCNC(=O)/C(C#N)=C/c5ccc(N(C)C)cc5)CC[C@]4(C)[C@H]3CC[C@]12C`, in the series listed under Homo sapiens [2], the inhibition came to 1.2%.

`CC(=O)[C@H]1CC[C@H]2[C@@H]3CC=C4C[C@@H](OC(=O)NCCNC(=O)OC(C)(C)C)CC[C@]4(C)[C@H]3CC[C@]12C`: the IC50 in series [1] was 12.2 µM; with A549, above 50 µM; in the series on HepG2, above 50 µM; in the series on HL-60 it was above 50 µM; in the series with NCI-H157, above 50 µM; in the series with MCF7, above 50 µM. In addition, the inhibition in the series filed under Homo sapiens [2] amounted to 76.6%. In addition, the viability at 20 ug/ml in [3] was 85.5%.

As for `CC(=O)[C@H]1CC[C@H]2[C@@H]3CC=C4C[C@@H](OC(=O)NCCNC(=O)CC#N)CC[C@]4(C)[C@H]3CC[C@]12C`, the half-inhibitory concentration (IC50) in [1] was 12.4 µM; in the series with A549, above 50 µM; with HepG2 it was above 50 µM; in the series with HL-60 it was above 50 µM; in the series with NCI-H157, above 50 µM; with MCF7, above 50 µM. In the series listed under Homo sapiens [2], this compound returned an inhibition of 74.4%. The viability at 20 ug/ml in series [3] was found to be 87.9%.

As for `CC(=O)[C@H]1CC[C@H]2[C@@H]3CC=C4C[C@@H](OC(=O)NCCNC(=O)/C(C#N)=C/c5cccc(Br)c5)CC[C@]4(C)[C@H]3CC[C@]12C`, the inhibition in the series listed under Homo sapiens [2] was 30.9%.

In the series filed under Homo sapiens [2], `CC(=O)[C@H]1CC[C@H]2[C@@H]3CC=C4C[C@@H](OC(=O)NCCNC(=O)/C(C#N)=C/c5ccc(F)cc5)CC[C@]4(C)[C@H]3CC[C@]12C` registered an inhibition of 43.1%.

In the case of `CC(=O)[C@H]1CC[C@H]2[C@@H]3CC=C4C[C@@H](OC(=O)NCCNC(=O)/C(C#N)=C/c5cccc([N+](=O)[O-])c5)CC[C@]4(C)[C@H]3CC[C@]12C`, the IC50 in series [1] is 2.5 µM; in the series on A549, 36.2 µM; in the series on HepG2, above 50 µM; with HL-60, 11.2 µM; in the series on NCI-H157, 30.6 µM; in the series on MCF7 it was 6.5 µM. The compound further showed an inhibition in the series listed under Homo sapiens [2] of 83.9%. Further, the viability at 20 ug/ml in [3] was 54.7%.

Regarding `CC(=O)[C@H]1CC[C@H]2[C@@H]3CC=C4C[C@@H](OC(=O)NCCNC(=O)/C(C#N)=C/c5ccc([N+](=O)[O-])cc5)CC[C@]4(C)[C@H]3CC[C@]12C`, the IC50 in [1] was 10.3 µM; in the series on A549, above 50 µM; in the series on HepG2 it was above 50 µM; with HL-60 it was 10.1 µM; with NCI-H157 it was above 50 µM; with MCF7 it was above 50 µM. This compound also showed an inhibition in the series filed under Homo sapiens [2] of 78.3%. Also, the viability at 20 ug/ml in series [3] was determined as 74.5%. Also, the inhibition result in the series listed under Homo sapiens [4] was “Active”.

In the series filed under Homo sapiens [2], `COc1ccc(/C=C(\C#N)C(=O)NCCNC(=O)O[C@H]2CC[C@@]3(C)C(=CC[C@H]4[C@@H]5CC[C@H](C(C)=O)[C@@]5(C)CC[C@@H]43)C2)cc1OC` displayed an inhibition of 5.8%.

For the compound `COc1cccc2c1C(=O)c1c(O)c3c(c(O)c1C2=O)C[C@@](O)(C(=O)CO)C[C@@H]3O[C@H]1C[C@H](N)[C@H](O)[C@H](C)O1` [DOXORUBICIN], the IC50 in the series on A549 was found to be 11 µM; in the series with HL-60, 0.91 µM; in the series with NCI-H157 it was 0.61 µM; in the series on MCF7, 4.4 µM.

With `COc1ccc(/C=C(\C#N)C(=O)NCCNC(=O)O[C@H]2CC[C@@]3(C)C(=CC[C@H]4[C@@H]5CC[C@H](C(C)=O)[C@@]5(C)CC[C@@H]43)C2)cc1`, the inhibition in the series listed under Homo sapiens [2] came to 22.3%.

Consider `CC(=O)[C@H]1CC[C@H]2[C@@H]3CC=C4C[C@@H](OC(=O)NCCNC(=O)/C(C#N)=C/c5ccc(Br)cc5)CC[C@]4(C)[C@H]3CC[C@]12C`, for which, in the series listed under Homo sapiens [2], the inhibition amounted to 15.9%.

Turning to `CC(=O)[C@H]1CC[C@H]2[C@@H]3CC=C4C[C@@H](OC(=O)NCCNC(=O)/C(C#N)=C/c5cccc(F)c5)CC[C@]4(C)[C@H]3CC[C@]12C`, the half-inhibitory concentration (IC50) in series [1] is 7.1 µM; in the series with A549 it was above 50 µM; in the series on HepG2, above 50 µM; in the series on HL-60, 45.6 µM; with NCI-H157 it was 17.9 µM; in the series on MCF7 it was 6.1 µM. Moreover, the inhibition in the series filed under Homo sapiens [2] turned out to be 64.2%. Moreover, the viability at 20 ug/ml in series [3] was 60.8%.

As for `COc1ccccc1/C=C(\C#N)C(=O)NCCNC(=O)O[C@H]1CC[C@@]2(C)C(=CC[C@H]3[C@@H]4CC[C@H](C(C)=O)[C@@]4(C)CC[C@@H]32)C1`, in the series listed under Homo sapiens [2], the inhibition was determined as 17.8%.

In the case of `COc1ccc(/C=C(\C#N)C(=O)NCCNC(=O)O[C@H]2CC[C@@]3(C)C(=CC[C@H]4[C@@H]5CC[C@H](C(C)=O)[C@@]5(C)CC[C@@H]43)C2)cc1O`, the inhibition in the series filed under Homo sapiens [2] came out at 14.5%.

In the series filed under Homo sapiens [2], `CC(=O)[C@H]1CC[C@H]2[C@@H]3CC=C4C[C@@H](OC(=O)NCCNC(=O)/C(C#N)=C/c5ccc(C(C)C)cc5)CC[C@]4(C)[C@H]3CC[C@]12C` returned an inhibition of 2.1%.

`CC(=O)[C@H]1CC[C@H]2[C@@H]3CC=C4C[C@@H](OC(=O)NCCNC(=O)/C(C#N)=C/c5ccc(O)c(O)c5)CC[C@]4(C)[C@H]3CC[C@]12C` had an inhibition in the series listed under Homo sapiens [2] of 59.3%.

For `CC(=O)[C@H]1CC[C@H]2[C@@H]3CC=C4C[C@@H](OC(=O)NCCNC(=O)/C(C#N)=C/c5cccc(Cl)c5)CC[C@]4(C)[C@H]3CC[C@]12C`, the inhibition in the series filed under Homo sapiens [2] stood at 46.4%.

In the series listed under Homo sapiens [2], `CCN(CC)c1ccc(/C=C(\C#N)C(=O)NCCNC(=O)O[C@H]2CC[C@@]3(C)C(=CC[C@H]4[C@@H]5CC[C@H](C(C)=O)[C@@]5(C)CC[C@@H]43)C2)cc1` displayed an inhibition of 0.5%.

In the case of `COc1cc(/C=C(\C#N)C(=O)NCCNC(=O)O[C@H]2CC[C@@]3(C)C(=CC[C@H]4[C@@H]5CC[C@H](C(C)=O)[C@@]5(C)CC[C@@H]43)C2)cc(O)c1OC`, in the series filed under Homo sapiens [2], the inhibition turned out to be 22.6%.

Compound `CC(=O)[C@H]1CC[C@H]2[C@@H]3CC=C4C[C@@H](OC(=O)NCCNC(=O)/C(C#N)=C/c5ccc6c(c5)OCCO6)CC[C@]4(C)[C@H]3CC[C@]12C` yielded an inhibition in the series filed under Homo sapiens [2] of 4.2%.

In the case of `CC(=O)[C@H]1CC[C@H]2[C@@H]3CC=C4C[C@@H](OC(=O)NCCNC(=O)/C(C#N)=C/c5cccc(C#N)c5)CC[C@]4(C)[C@H]3CC[C@]12C`, the half-maximal inhibitory concentration (IC50) in series [1] was 3.3 µM; in the series on A549, 30.9 µM; in the series with HepG2, above 50 µM; in the series on HL-60, 15.6 µM; in the series with NCI-H157, 21.3 µM; with MCF7, 8.8 µM. The compound further returned an inhibition in the series listed under Homo sapiens [2] of 81.4%. Besides, in series [3], the viability at 20 ug/ml was 59.6%.

`CC(=O)[C@H]1CC[C@H]2[C@@H]3CC=C4C[C@@H](OC(=O)NCCNC(=O)/C(C#N)=C/c5ccc(Cl)cc5)CC[C@]4(C)[C@H]3CC[C@]12C` registered an inhibition in the series filed under Homo sapiens [2] of 18.8%.

In the series listed under Homo sapiens [2], `COc1cc(/C=C(\C#N)C(=O)NCCNC(=O)O[C@H]2CC[C@@]3(C)C(=CC[C@H]4[C@@H]5CC[C@H](C(C)=O)[C@@]5(C)CC[C@@H]43)C2)ccc1O` registered an inhibition of 34.6%.
